Laboratory results taken from ChEMBL document CHEMBL2203116, “Synthesis and evaluation of novel carbon-11 labeled oxopurine analogues for positron emission tomography imaging of translocator protein (18 kDa) in peripheral organs” (J Med Chem, 2011).

Columns and labels:
Liver [1] = test: Drug uptake in Sprague-Dawley rat liver at 0.13 nmol, iv pretreated with unlabeled AC-5216 measured after 27.5 mins by PET scanning relative to control; type: ADME, organism-based; conditions: in vivo
Outline: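 Male Sprague-Dawley rats, 6-8 weeks, isoflurane-anesthetized. A blocking TSPO ligand (1.0 mg/kg, in 300 μL saline with 10% ethanol and 5% polysorbate 80) was injected 1 min before iv radioligand (16-18 MBq/200 μL). Liver ROI as decay-corrected SUV (injected activity, body weight), 27.5-min value versus controls; n = 4.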

Heart [2] = test: Drug uptake in Sprague-Dawley rat heart at 0.13 nmol, iv pretreated with unlabeled (R)-PK11195 by PET scanning; type: ADME, organism-based; conditions: in vivo
Outline: (§1)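 Isoflurane-anesthetized Sprague-Dawley rats underwent 30-min PET after iv [11C]radioligand, with unlabeled blocker given iv 1 min before tracer. Blockers were (R)-PK11195 at 3.0 mg/kg or AC-5216 at 1.0 mg/kg in 300 μL saline with 10% ethanol and 5% polysorbate 80. Regional uptake was decay-corrected SUV (n = 4).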

Liver [3] = test: Drug uptake in Sprague-Dawley rat liver at 0.13 nmol, iv after 27.5 mins by PET scanning; type: ADME, organism-based; conditions: in vivo
Outline: (§2)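 Male Sprague-Dawley rats (6–8 weeks old), isoflurane-anesthetized, prone. ROIs on lung, heart, kidney, liver, small intestine and cardiac blood pool. Uptake decay-corrected to injection time and expressed as SUV (body-weight normalized). n = 4, mean ± SD.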

Heart [4] = test: Drug uptake in Sprague-Dawley rat heart at 0.13 nmol, iv after 27.5 mins by PET scanning; type: ADME, organism-based; conditions: in vivo
Outline: (§3)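 Isoflurane-anesthetized male Sprague-Dawley rats lay prone and received an iv bolus of [11C]radioligand in 200 μL. 3D list-mode emission scans ran 30 min from injection. Regions of interest were drawn on the organs and cardiac blood pool. Uptake was decay-corrected to injection time and expressed as SUV (normalized to injected radioactivity and body weight). Values are mean of n = 4.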

Lung [5] = test: Drug uptake in Sprague-Dawley rat lung at 0.13 nmol, iv after 27.5 mins by PET scanning; type: ADME, organism-based; conditions: in vivo; outline: as §2
Kidney [6] = test: Drug uptake in Sprague-Dawley rat kidney at 0.13 nmol, iv pretreated with unlabeled (R)-PK11195 by PET scanning; type: ADME, organism-based; conditions: in vivo; outline: as §1
Lung [7] = test: Drug uptake in Sprague-Dawley rat lung at 0.13 nmol, iv pretreated with unlabeled (R)-PK11195 by PET scanning; type: ADME, organism-based; conditions: in vivo; outline: as §2
Lung [8] = test: Drug uptake in Sprague-Dawley rat lung at 0.13 nmol, iv up to 30 mins by PET scanning; type: ADME, organism-based; conditions: in vivo, 0.5 h; outline: as §2
Kidney [9] = test: Drug uptake in Sprague-Dawley rat kidney at 0.13 nmol, iv pretreated with unlabeled AC-5216 by PET scanning; type: ADME, organism-based; conditions: in vivo; outline: as §2
Lung [10] = test: Drug uptake in Sprague-Dawley rat lung at 0.13 nmol, iv pretreated with unlabeled AC-5216 by PET scanning; type: ADME, organism-based; conditions: in vivo; outline: as §2
Blood [11] = test: Drug uptake in Sprague-Dawley rat cardiac blood pool at 0.13 nmol, iv after 2 mins by PET scanning; type: ADME, organism-based; conditions: in vivo; outline: as §3
Lung [12] = test: Drug uptake in Sprague-Dawley rat lung at 0.13 nmol, iv after 2 mins by PET scanning; type: ADME, organism-based; conditions: in vivo; outline: as §2
Heart [13] = test: Drug uptake in Sprague-Dawley rat heart at 0.13 nmol, iv up to 30 mins by PET scanning; type: ADME, organism-based; conditions: in vivo, 0.5 h; outline: as §3
Liver [14] = test: Drug uptake in Sprague-Dawley rat liver at 0.13 nmol, iv pretreated with unlabeled (R)-PK11195 measured after 27.5 mins by PET scanning relative to control; type: ADME, organism-based; conditions: in vivo
Outline: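 Male Sprague-Dawley rats, 6-8 weeks old, under isoflurane, prone. An unlabeled TSPO blocking ligand (3.0 mg/kg) was injected 1 min before the iv radioligand (16-18 MBq/200 μL). A liver ROI was decay-corrected and expressed as SUV normalized to injected activity and body weight. The 27.5-min value was compared with unblocked controls; n = 4.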

Intestine = test: Drug uptake in Sprague-Dawley rat small intestine at 0.13 nmol, iv up to 30 mins by PET scanning; type: ADME, organism-based; conditions: in vivo, 0.5 h; outline: as §2
Kidney [15] = test: Drug uptake in Sprague-Dawley rat kidney at 0.13 nmol, iv after 27.5 mins by PET scanning; type: ADME, organism-based; conditions: in vivo; outline: as §3
Kidney [16] = test: Drug uptake in Sprague-Dawley rat kidney at 0.13 nmol, iv up to 30 mins by PET scanning; type: ADME, organism-based; conditions: in vivo, 0.5 h; outline: as §2
Liver [17] = test: Drug uptake in Sprague-Dawley rat liver at 0.13 nmol, iv after 2 mins by PET scanning; type: ADME, organism-based; conditions: in vivo; outline: as §2
Blood [18] = test: Drug uptake in Sprague-Dawley rat cardiac blood pool at 0.13 nmol, iv up to 30 mins by PET scanning; type: ADME, organism-based; conditions: in vivo, 0.5 h; outline: as §3
Blood [19] = test: Drug uptake in Sprague-Dawley rat cardiac blood pool at 0.13 nmol, iv after 27.5 mins by PET scanning; type: ADME, organism-based; conditions: in vivo; outline: as §3
Kidney [20] = test: Drug uptake in Sprague-Dawley rat kidney at 0.13 nmol, iv after 2 mins by PET scanning; type: ADME, organism-based; conditions: in vivo; outline: as §3
Heart [21] = test: Drug uptake in Sprague-Dawley rat heart at 0.13 nmol, iv after 2 mins by PET scanning; type: ADME, organism-based; conditions: in vivo; outline: as §3
Heart [22] = test: Drug uptake in Sprague-Dawley rat heart at 0.13 nmol, iv pretreated with unlabeled AC-5216 by PET scanning; type: ADME, organism-based; conditions: in vivo; outline: as §1
Liver [23] = test: Drug uptake in Sprague-Dawley rat liver at 0.13 nmol, iv up to 30 mins by PET scanning; type: ADME, organism-based; conditions: in vivo, 0.5 h; outline: as §2
[24] = Lipophilicity, log D of the compound in octanol-phosphate buffer at pH 7.4 by shake flask method; type: physicochemical
Outline: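 Radioligand (~200000 cpm) shaken with n-octanol (3.0 g) and 0.1 M sodium phosphate buffer pH 7.4 (3.0 g). Vortexed 3 min at room temperature, centrifuged 3500 rpm for 5 min. Phases weighed and counted; organic layer repartitioned until consistent. LogD = log of the cpm/g octanol to cpm/g buffer ratio. Triplicate.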

Translocator protein = Translocator protein (Rattus norvegicus, UniProt P16257); test: Displacement of [11C]-PK-11195 from TPSO in Sprague-Dawley rat brain homogenate after 30 mins by gamma counting; type: tissue-based
Translocator protein, sequence (P16257 whole entry, looked up): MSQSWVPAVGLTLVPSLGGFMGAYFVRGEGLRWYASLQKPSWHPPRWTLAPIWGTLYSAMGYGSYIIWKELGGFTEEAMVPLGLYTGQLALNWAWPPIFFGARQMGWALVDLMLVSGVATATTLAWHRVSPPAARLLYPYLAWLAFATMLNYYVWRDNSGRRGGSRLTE

CN(Cc1cccnc1)C(=O)Cn1c(=O)n([11CH3])c2cnc(-c3ccccc3)nc21
fold change (FC) (Liver [1]): 1.5 | Drug uptake (Heart [2]): Not Active | SUV (Liver [3]): 0.5 | SUV (Heart [4]): 0.9 | SUV (Lung [5]): 0.5 | Drug uptake (Kidney [6]): Not Active | Drug uptake (Lung [7]): Not Active | Drug uptake (Lung [8]): Active | Drug uptake (Kidney [9]): Not Active | Drug uptake (Lung [10]): Not Active | SUV (Blood [11]): 3 | SUV (Lung [12]): 3.4 | Drug uptake (Heart [13]): Active | fold change (FC) (Liver [14]): 1.5 | Drug uptake (Intestine): Active | SUV (Kidney [15]): 1 | Drug uptake (Kidney [16]): Active | SUV (Liver [17]): 1.6 | Drug uptake (Blood [18]): Active | SUV (Blood [19]): 0.4 | SUV (Kidney [20]): 3.3 | SUV (Heart [21]): 4.6 | Drug uptake (Heart [22]): Not Active | Drug uptake (Liver [23]): Active

CCN(Cc1ccncc1)C(=O)Cn1c(=O)n(C)c2cnc(-c3ccccc3)nc21
logD [24]: 2.03 | Ki (Translocator protein): 5.1 nM
